Our source for the folding enthalpy and Tm values is the array DNA melting data of Ke et al. (doi:10.1101/2024.01.08.574731).

Series [1] is described as follows: folding enthalpy; higher = less favourable; fluorescence melt of hairpins on a sequencing array, two-state fit. To be noted: sodium 0.088 M. The method, boiled down:
(§1)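 Folding enthalpy and melting temperature were estimated with bootstrapped two-state fits and combined across four replicates by inverse-variance weighting, with fitted temperatures raised by 9.35 °C to match UV melts. The data were Cy3 fluorescence of library hairpins, with annealed Cy3 and quencher oligos, on a sequenced MiSeq flow cell in 50 mM Na-HEPES pH 8.0, 25 mM NaCl, imaged in 2.5 °C steps up to 60 °C and normalised to pre-quench Cy3 and control constructs.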

The nature of series [2]: melting temperature; fluorescence melt of hairpins on a sequencing array, two-state fit, raised by 9.35 °C to match UV melts. As to conditions: sodium 0.088 M. The method, boiled down:
as §1

In the case of GCGCGGCGAAAGCCTAGC ((..(((....)))..)), in series [1], the folding enthalpy was -112 kJ/mol. Besides, in series [2], the Tm amounted to 61.1 °C.
On to GGTGAAGGAAACTCCACC ((((.((....)).)))), for which the folding enthalpy in series [1] is -131 kJ/mol. In addition, in series [2], the Tm was 39 °C.
On to GTTAACGGAAACGTTAAC (((((((....))))))), for which, in series [1], the folding enthalpy was -177 kJ/mol. The Tm in series [2] is 56.9 °C.
As to CGTCCGCGGAAACGCACG (((..(((....)))))), the folding enthalpy in series [1] was -50.2 kJ/mol. Further, in series [2], the Tm amounted to 33.5 °C.
Consider GATACGGGAAACCGTGTC ((.((((....)))).)), for which the folding enthalpy in series [1] is -129 kJ/mol. The Tm in series [2] was determined as 49.2 °C.
With GGGGTTGGAAACGACCCC (((((.(....).))))), the folding enthalpy in series [1] is -205 kJ/mol. For the same sequence, the Tm in series [2] stood at 57.8 °C.
On the same counts, the results for GTTATACGAAAGTAGAAC (((.(((....))).))) are -125 kJ/mol and 45.1 °C.
Take GTCAGCGAAAGCTGAGAC ((((((....)))..))): the folding enthalpy in series [1] was -37 kJ/mol. The Tm in series [2] is 49 °C.
GTTCTCGAAAGAGGAAC ((((((....))).))): the folding enthalpy in series [1] was -87 kJ/mol. The Tm in series [2] was found to be 38.3 °C.
Take GTGTACGGAAACGTATAC ((.((((....)))).)): in series [1], the folding enthalpy is -122 kJ/mol. Also, the Tm in series [2] was found to be 46.6 °C.
In the case of GTTTTGGGAAACTAAGAC ((.((.(....).)).)), the folding enthalpy in series [1] was -38 kJ/mol. Moreover, the Tm in series [2] was determined as 29 °C.
Take GATCCAGGCGTGGATC ((((((....)))))): the folding enthalpy in series [1] was -171 kJ/mol. The Tm in series [2] worked out at 53.6 °C.
Consider GGATGCGAAAGCAGTCC ((((((....))).))), for which the folding enthalpy in series [1] is -93.3 kJ/mol. For the same sequence, the Tm in series [2] worked out at 52.4 °C.
On the same counts, the results for GCGATCTCTCGC ((((....)))) are -130 kJ/mol and 47.9 °C.
GCGCAGCGAAAGCCACGC (((..((....))..))): the folding enthalpy in series [1] was -41.3 kJ/mol. The Tm in series [2] was 42.4 °C.
GTGTGGGGAAACCCACGC (.(((((....))))).): the folding enthalpy in series [1] was -59.5 kJ/mol. In addition, in series [2], the Tm is 58.8 °C.
Turning to GCGTTGCCGAAAGGCCGC (((..(((....)))))), in series [1], the folding enthalpy is -69.3 kJ/mol. Moreover, the Tm in series [2] stood at 55.6 °C.
Take GTCTATCGAAAGATCGAC (((.(((....))).))): the folding enthalpy in series [1] is -169 kJ/mol. For the same sequence, the Tm in series [2] came to 41.4 °C.
On the same counts, the results for GATCATCTCATGATC ((((((...)))))) are -158 kJ/mol and 50 °C.
On the same counts, the results for GAGCCGGCGAAAGCCCTC (((..(((....)))))) are -34.2 kJ/mol and 28.7 °C.
For the sequence GCCAGGGGAAACCTTGGC ((((.((....)).)))), in series [1], the folding enthalpy was -184 kJ/mol. The Tm in series [2] was 53.4 °C.
GAAAACGGAAACGTTTTC (((((((....))))))): in series [1], the folding enthalpy is -165 kJ/mol. For the same sequence, in series [2], the Tm was 57.9 °C.
On the same counts, the results for GGGCTCCCGAAAGGGCCC (((..(((....)))))) are -124 kJ/mol and 56 °C.
Regarding GGTTTCGGAAACGAAACC (((((((....))))))), in series [1], the folding enthalpy was -192 kJ/mol. Besides, the Tm in series [2] came to 66.5 °C.
With GAGGCGGGAAACTGCCTC (((((.(....).))))), the folding enthalpy in series [1] is -164 kJ/mol. The Tm in series [2] amounted to 61.1 °C.
In the case of GGACCAGGAAACTGACCC ((..(((....)))..)), the folding enthalpy in series [1] is -44.3 kJ/mol. For the same sequence, the Tm in series [2] is 23.5 °C.
For GGCTAACGAAAGTTGGCC (((.(((....))).))), the folding enthalpy in series [1] was -185 kJ/mol. Moreover, in series [2], the Tm came to 60.1 °C.
On to GGGGTCTCGAAAGAGCCC (((..(((....)))))), for which, in series [1], the folding enthalpy was -119 kJ/mol. Further, in series [2], the Tm was found to be 58.9 °C.
In the case of GCGGGCGAAAGCCACCGC ((((((....)))..))), in series [1], the folding enthalpy was -73 kJ/mol. Besides, the Tm in series [2] was found to be 59.2 °C.
On the same counts, the results for GAGACCCGAAAGGGCCTC (((.(((....))).))) are -120 kJ/mol and 58.5 °C.
The matching figures for GTATGAGGAAACTCATGC (.(((((....))))).): -111 kJ/mol and 44.5 °C.
As for GTTACTGAAAAGTAAC ((((((....)))))), in series [1], the folding enthalpy was -142 kJ/mol. The Tm in series [2] was determined as 49.4 °C.
As for GCAGTCGGAAACGACCAC (..((((....))))..), the folding enthalpy in series [1] is -34.1 kJ/mol. Further, the Tm in series [2] worked out at 32 °C.
The matching figures for GAGGGCGAAAGCCAGCTC ((((((....)))..))): -57.3 kJ/mol and 46.7 °C.
In the case of GCTTCGCGAAAGCGCAGC (((.(((....))).))), the folding enthalpy in series [1] was -128 kJ/mol. The Tm in series [2] amounted to 54.1 °C.
The matching figures for GGCCACGGAAACGTAGCC (((.(((....))).))): -117 kJ/mol and 50.8 °C.
On to GGACGAGCGAAAGCTTCC (((..(((....)))))), for which the folding enthalpy in series [1] is -38.9 kJ/mol. Further, the Tm in series [2] came out at 29.5 °C.
